Compound activity deposited in PubChem BioAssay by Broad Institute.
In the library only some 3.8% were active in any assay of this set; here they are far more common.
SIRT5 inh – blocks human SIRT5 desuccinylation of peptide | Purified SirT5, succinyl-peptide AMC, trypsin-coupled fluorescence | inhibition, % at 15 µM | 1.1% of 330,000 active | AID 652115; in the data active = inhibition above about 15%; inconclusive = no clear call, values can overlap the other calls
Target sequence (Q9NXA8 whole entry, looked up): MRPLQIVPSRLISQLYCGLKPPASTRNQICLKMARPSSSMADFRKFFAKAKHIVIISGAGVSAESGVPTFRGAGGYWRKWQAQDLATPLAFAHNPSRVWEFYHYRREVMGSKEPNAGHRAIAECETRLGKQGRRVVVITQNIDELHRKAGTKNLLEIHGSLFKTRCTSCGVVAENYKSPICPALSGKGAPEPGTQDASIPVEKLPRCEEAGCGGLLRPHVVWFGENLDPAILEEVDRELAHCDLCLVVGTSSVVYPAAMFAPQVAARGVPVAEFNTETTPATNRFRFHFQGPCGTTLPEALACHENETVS
Xi reactivation – activators of X-chromosome reactivation in mouse fibroblasts; activation, % at 7.58 µM; XiGFP mouse fibroblasts, % GFP-positive cells imaging, 3 d; cells co-treated with 5-aza-dC sensitizer; scaled so ellipticine positive control = 100%; 0.055% of 360,000 active;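 active = mean normalized replicate activation at least 10% and every replicate at or above 10%; inconclusive = only one of the two criteria met; inactive = mean below 10% and not all replicates reach 10%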
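Assay system – SV40-immortalized XiGFP fibroblast cells, line 68-5-11 · Buffer or medium – DMEM supplemented with 5-aza-dC as sensitizing agent · Dosing – one concentration, pinned · Benchmarks – positive control ellipticine, 6 µM final · Times – 3 days compound exposure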
DENV2 CPE rescue – inhibitors of DENV2 cytopathic effect. AID 651640. CPE inhibition, % at 9.99 µM. 1.7% of 350,000 active. DENV2-infected cells, cytopathic effect rescue, plate reader; in the data active = CPE inhibition above about 20%, passing the limit was not always enough; inconclusive = no clear call, values can overlap the other calls; tested in BHK-21 cells
FGF22 binding – shifts melting point of recombinant human FGF22. AID 651658. recombinant FGF22 thermal shift, SYPRO orange fluorescence; percent of sucrose octasulfate shift, DMSO zero. 1.5% of 340,000 active. activity (Tm shift, normalised), % at 9.99 µM. Q9HCT0;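 active = mean Tm shift, scaled 0 neutral to 100 positive control, at about 1.3% or above, every replicate too, limit read from the data; inconclusive = no clear call, values can overlap the other calls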
Target sequence (Q9HCT0 whole entry, looked up): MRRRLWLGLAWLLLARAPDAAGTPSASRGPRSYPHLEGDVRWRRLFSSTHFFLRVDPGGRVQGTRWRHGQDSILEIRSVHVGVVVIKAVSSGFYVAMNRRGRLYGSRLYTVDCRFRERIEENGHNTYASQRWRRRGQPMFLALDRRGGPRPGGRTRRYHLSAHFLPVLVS
ARNT TACC3 PPI – disruptors of human ARNT/TACC3 interaction; Q9Y6A5; AlphaScreen His-ARNT PAS-B/GST-TACC3 binding, luminescence; TACC3 fragment carries E629A point mutation; inhibition, % at 9.99 µM; 0.66% of 390,000 active;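 active = mean inhibition of replicates at least 50% and at least half of replicates each reaching 50%; inconclusive = half or more replicates reach 50% but mean below 50%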
FN deposition inh – fibronectin deposition inhibition; AH1F fibroblasts, Alexa488-fibronectin deposition fluorescence, overnight; inhibition, % at 12.6 µM; 0.086% of 350,000 active;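 active = mean inhibition across replicates of 30% or more, regardless of how many single replicates reach that level; inconclusive = mean under 30% yet at least half of replicates reach 30%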
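Material: AH1F fibroblast monolayer depositing Alexa488-labelled fibronectin into matrix | Input: 10000 AH1F cells/well | Medium: DMEM plus 2% serum, read in PBS | Reagent: Alexa488-fibronectin, 24 nM final in well | Compound dosing: One dose per compound, pinned | Schedule: 1 h adhesion, overnight exposure | Measured by: Fluorescence at 485 nm excitation, 525 nm emission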
Numbers stand for hits; 0 = inactive; ? = inconclusive; - = not tested or not shown; + = active, no number; ! = not confirmed by another sample.

SMILES	SIRT5 inh	Xi reactivation	DENV2 CPE rescue	FGF22 binding	ARNT TACC3 PPI	FN deposition inh
CN1CC[C@@]2(C)c3cc(O)ccc3N(C)C2O1 (some centres undefined)	-	-	-	-	30.4	-
COc1ccc(CCNCc2cccn2C)cc1OC	0	0	68.8	0	0	0
CCCCn1c(O)c(/C=N/N2CCCCC2c2cccnc2)c(=O)[nH]c1=S (centres undefined)	0	0	0	-	-	0
COc1ccc(-c2ccc([C@@H]3[C@H](CO)N4CCCCN(C(=O)Cc5ccccc5)C[C@@H]34)cc2)cc1	0	0	0	0	0	-
COc1ccc(F)cc1C(=O)C1CCCN(Cc2ccc(O)cc2)C1 (centres undefined)	17.4	0	0	0	0	0
O=C1NC(=O)C(=Cc2ccc(Sc3ccccc3)o2)C(=O)N1	0	0	0	0	0	0
COc1cc2c(cc1OC)[C@@]13CCN4CC5=CCO[C@H]6CC(=O)N2[C@H]1[C@H]6[C@H]5C[C@H]43	0	-	0	0	0	-
CC(C)OC(=O)Nc1ccc(N=C(N)N[N+](=O)[O-])cc1	0	0	0	43.3	0	0
CC(=O)N1C2CN(C)CC1C2c1ccc(Br)cc1 (centres undefined)	-	0	-	-	-	0
C=CCN1[C@@H]2CN(C(=O)NC(C)C)C[C@H]1C2c1ccccc1 (some centres undefined)	-	0	-	-	-	0
CN(C)Cc1c[nH]c2cc([N+](=O)[O-])ccc12	16.5	0	0	0	0	0
O=C(CCN1CCCCC1)Nc1ccc(Cl)cc1C(=O)c1ccccc1	0	0	0	0	0	0
COc1ccc2c(c1)C13CCN4CC5=CCOC6CC(=O)N2C1C6C5CC43 (centres undefined)	0	-	70.7	0	-	-
O=C(COC(=O)c1cc(Br)cc(Br)c1O)NC12CC3CC(CC(C3)C1)C2	-	0	?	1.7	-	0
O=C(CN1CCCC1)Nc1ccc(Cl)cc1C(=O)c1ccccc1	15.1	0	0	0	0	0
O=C(Nc1cccc(C(F)(F)F)c1)OC1CN2CCC1CC2 (centres undefined)	0	0	0	0	0	0
COc1ccc(-n2c(-c3ccccc3Br)nc3ccccc3c2=O)cc1	35.0	0	0	0	0	0
O=C1NC(=O)C(=Cc2ccc(OCCOc3ccc([N+](=O)[O-])cc3)cc2)C(=O)N1	0	0	0	0	+	0
ClC1=C(Cl)C2(Cl)C3C(Cl)C=CC3C1(Cl)C2(Cl)Cl (centres undefined)	-	-	28.1	0	-	-
Cc1ccc(NC(=S)NCCc2cnc[nH]2)cc1C	0	0	0	0	0	0
O=C1C(=O)c2ccccc2-c2ccccc21	0	?	0	0	0	56.4
Cc1ccc(-n2c(O)c(/C=N/N3CCCCC3c3cccnc3)c(=O)[nH]c2=S)cc1 (centres undefined)	0	0	0	43.5	-	0
COC(=O)[C@H]1[C@H](CO)[C@H]2Cn3c(ccc(-c4ccccc4)c3=O)[C@@H]1N2CC1CCCCC1	0	0	0	0	0	-
CCOc1ccccc1OCC(=O)Nc1ccc(Cl)cc1C(=O)c1ccccc1	0	0	0	0	-	0
CSc1ccc(CNC2CN3CCC2CC3)cc1 (centres undefined)	28.8	-	0	0	0	-
SMILES	SIRT5 inh	Xi reactivation	DENV2 CPE rescue	FGF22 binding	ARNT TACC3 PPI	FN deposition inh
O=C1NC(=O)C(=Cc2ccco2)C(=O)N1	-	0	0	43.7	0	0
Cn1cccc1CNCCc1ccc(F)cc1	0	-	-	-	0	0
CC1[C@H]2Cc3ccc(O)cc3[C@]1(C)CCN2C (some centres undefined)	-	-	?	0	0	-
O=C(Nc1ccc(C(F)(F)F)cc1)OC1CN2CCC1CC2 (centres undefined)	0	0	38.6	0	0	0
CN1CC[C@@]2(C)c3cc(O)ccc3N(C)[C@@H]12	0	0	0	0	47.0!	0
CC1(C)CC(=O)C(C2(O)C(=O)NC(=O)NC2=O)=C(O)C1	-	-	-	-	22.9	-
O=C(COC(=O)c1cccc(O)c1)Nc1ccc(Cl)cc1C(=O)c1ccccc1	0	0	0	52.5	0	0
S=C(NCCc1ccccc1)NCCc1cnc[nH]1	0	0	0	0	57.3	0
CN(C)Cc1c[nH]c2ccc([N+](=O)[O-])cc12	-	0	0	0	0	0
